Most compounds without a hit are left out; they make up all but 1.9% or so of the library.
MIN6 prolif: MIN6 beta-cell proliferation induction; proliferation, % at 10 µM; 0.29% of 330,000 active; MIN6 cells proliferation, ATPlite luminescence, 48 h; cells starved in 0.2% serum; 100% = growth in 10% serum; AID 2380;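 active = compounds whose signal lies at least 3.5 SD above the mean of all wells on their plate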;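 also: 0% = DMSO-treated cells in low-serum medium and 100% = 10% serum control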
PG9 binder: small molecules binding HIV-1 gp120 antibody PG9. 0.43% of 360,000 active. TR-FRET gp120-PG9 antibody binding. inhibition, % at 6.7 µM; in the data active = inhibition above about 8.5%
Yeast superoxide: caloric restriction mimetics inhibiting age-related superoxide in yeast; S. cerevisiae aged cells, superoxide DHE fluorescence; stronger effect = lower value; 0.18% of 330,000 active; superoxide response (% of plate mean), % at 10 µM;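 active = superoxide response under a set limit, about three screen SD below normal, cut at about 65% in these data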;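 also: yeast aged for seven days with compound at 30 °C before DHE staining; 100% = average MFI of all compound-treated wells on the plate with controls excluded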
Rce1 inhib: inhibitors of yeast Ras-converting enzyme | yeast membranes, quenched prenylated peptide cleavage fluorescence | calls only | 0.27% of 290,000 active | AID 2563;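 active = fall in fluorescence gain of 50% or more versus controls, with final raw signal at or below 3038400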;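 also: plate controls were neutral control wells for no effect and wells lacking membranes for full effect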
UCH37 DUB inh: blocks the human deubiquitinase UCH37; Q9Y5K5; purified proteasome/UCH37, Ub-AMC cleavage fluorescence; inhibition, % (concentration not given with the values); 0.33% of 330,000 active;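 active = mean inhibition over replicate wells above about 20%, limit read from the data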;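 also: 0% = compound-free wells with enzyme and 100% = wells lacking proteasome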
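Signal – fluorescence, ex 355 nm, em 460 nm · System – Proteasome-bound UCH37 · Input – 0.15 nM proteasome as dispensed · Timing – 30 min preincubation with enzyme, 25 min cleavage at room temperature · Read-out basis – percent inhibition of cleavage signal versus uninhibited and no-proteasome wells · Medium – Tris-HCl pH 7.4 with ATP-MgCl2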
Rev-erbA mod: modulators of human Rev-erb alpha DNA binding; 0.79% of 370,000 active; activity, % at 10 µM; Rev-erbα–FITC-DNA binding, fluorescence polarization, 90 min; P20393;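 active = activity above about 14%, limit read from the data; passing the limit was not always enough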;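 also: 0% = DMSO wells with 35 nM protein and 100% = DMSO wells with 750 nM protein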
Target sequence (P20393 whole entry, looked up): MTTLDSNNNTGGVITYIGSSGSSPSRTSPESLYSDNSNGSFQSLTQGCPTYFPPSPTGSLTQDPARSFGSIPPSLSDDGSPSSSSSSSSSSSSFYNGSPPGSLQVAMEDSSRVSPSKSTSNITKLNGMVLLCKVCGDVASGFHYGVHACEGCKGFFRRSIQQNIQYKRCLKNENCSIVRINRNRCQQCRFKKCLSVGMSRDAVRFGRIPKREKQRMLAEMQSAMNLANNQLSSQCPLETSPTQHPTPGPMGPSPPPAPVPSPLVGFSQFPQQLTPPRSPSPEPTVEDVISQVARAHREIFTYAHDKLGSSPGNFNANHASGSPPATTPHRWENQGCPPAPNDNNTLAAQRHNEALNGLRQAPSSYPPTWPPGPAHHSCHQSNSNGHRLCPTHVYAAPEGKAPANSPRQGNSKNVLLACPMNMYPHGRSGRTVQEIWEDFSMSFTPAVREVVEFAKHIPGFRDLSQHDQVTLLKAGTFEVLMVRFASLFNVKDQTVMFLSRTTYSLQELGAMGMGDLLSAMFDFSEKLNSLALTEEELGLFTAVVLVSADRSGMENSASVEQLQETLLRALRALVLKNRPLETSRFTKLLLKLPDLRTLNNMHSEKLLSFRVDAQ
PG9 bind confirm: PG9 antibody binding, confirmed; shares compounds with PG9 binder; TR-FRET PG9 antibody binding, biochemical; inhibition, % at 6.7 µM; 90% of 1,500 active; AID 651571; in the data active = inhibition above about 9%
PGV04 counter: binds control antibody PGV04 in PG9 binder counter-screen | shares compounds with PG9 binder | TR-FRET PGV04 antibody-gp120 binding, biochemical | inhibition, % at 6.7 µM | 95% of 1,500 active | AID 651604; in the data active = inhibition above about 9.5%
PG9 bind DR: PG9 antibody binding, dose response; IC50, µM; shares compounds with PG9 binder; TR-FRET PG9 antibody-gp120 binding inhibition; 95 tested, under 10 active; in the data active = IC50 below about 10 µM
PGV04 binding DR: PGV04 binding, dose response counter-screen. shares compounds with PG9 binder. TR-FRET binding to control antibody PGV04. IC50, µM. 20% of 95 active
PG126 binding DR: binds control antibody PG126 in PG9 counter-screen; AID 651939; TR-FRET binding to antibody PG126, counterscreen; 20% of 95 active; shares compounds with PG9 binder; IC50, µM
The depositor's hits bear a star; i = inactive; . = not tested or not shown. Rule as the data show it, unless noted: active = IC50 below about 9 µM; inactive = the rest.

SMILES	MIN6 prolif	PG9 binder	Yeast superoxide	Rce1 inhib	UCH37 DUB inh	Rev-erbA mod	PG9 bind confirm	PGV04 counter	others
O=C(NCC1CCCO1)c1ccccc1NS(=O)(=O)c1ccc(F)cc1 (stereo not given)	-1.6	-0.2	107.8	.	-1.4	-2.1	.	.
O=[N+]([O-])c1ccc(NN=C2CCCCC2c2ccccn2)c([N+](=O)[O-])c1 (stereo not given)	.	.	.	.	7.4	.	.	.
O=C(COc1ccc2ccccc2c1)NCC(=O)NN=Cc1ccco1	.	.	.	.	2.5	.	.	.
CC(C)c1ccc(OCC(=O)NC(=S)Nc2ccc3c4c(cccc24)CC3)cc1	-0.4	11.1*	88.2	i	4.9	7.5	10.6*	11.6*
CSc1nccc(NN=Cc2ccccc2)n1	.	.	.	.	4.6	.	.	.
CSc1cc(-c2ccc(Cl)cc2)c(C(=O)NC(C)C)s1	2.1	17.7*	84.6	i	4.8	3.7	8.5	13.4*
CCCCNC(=O)C(NC(=O)c1cccc(C(F)(F)F)c1)C(=O)c1ccccc1 (stereo not given)	.	27.4*	.	.	.	-8.5	41.1*	54.8*
Cc1ccc(-c2nc3cccnc3s2)cc1NS(C)(=O)=O	-6.3	9.2*	89.6	i	-19.1	0.3	29.3*	34.2*
Cn1c(CNC(=O)C2CCCCC2)cc2cc(Cl)ccc21	-3.6	19.5*	101.3	i	2.8	4.7	22.3*	34.2*
Cc1ccc(SC2=C[C@@]3(O)CC[C@@H](O)[C@@](Sc4ccc(C)cc4)(C2=O)[C@H]3O)cc1	.	1.3	.	.	.	-5.2	.	.
Fc1cccc(Cl)c1C=NNc1c(Cl)cncc1Cl	.	.	.	.	5.7	.	.	.
O=C1C(=O)N(Cc2cccnc2)C(c2ccc(Br)cc2)/C1=C(\O)c1ccc2c(c1)OCCO2 (stereo not given)	-2.7	20.6*	101.1	i	9.7	-1.2	31.4*	37.1*
CCCOc1ccc(C=NNc2ccccn2)cc1OC	.	.	.	.	1.6	.	.	.
Cc1ccc(-n2c(SCc3cccc(F)c3)nc3sc4c(c3c2=O)CCCC4)cc1	.	.	.	.	.	1.5	.	.
O=C(O)c1cc(-c2ccc3c(c2)OCO3)nc2ccc(Br)cc12	-4.4	20.3*	99.5	i	-2.7	0.1	27.8*	34.1*
CC(C)(C)c1ccc(C(=O)NCC(=O)NN=Cc2ccccc2OCC(=O)O)cc1	.	.	.	.	4.2	.	.	.
Cn1ccc2c(N3c4ccccc4CCc4ccccc43)cc3c(c21)C1CCC3O1 (stereo not given)	.	18.7*	.	.	.	-8.0	4.8	6.6
Cc1ccc(C2/C(=C(\O)c3ccc4c(c3)OCCO4)C(=O)C(=O)N2Cc2cccnc2)cc1 (stereo not given)	5.1	27.4*	86.4	i	8.4	9.7	38.4*	46.6*
CCc1c(C)nc2ccc(Br)cc2c1Cl	0.0	9.3*	89.2	i	6.0	4.1	24.1*	25.8*
O=c1oc2cc(O)ccc2c2ccccc12	1.6	22.3*	88.9	i	-3.9	-4.9	28.6*	37.5*
CCOc1cccc(-c2nnc(SCC(=O)Nc3cc(OC)cc(OC)c3)n2N)c1	-2.8	-0.1	115.7	i	3.6	-3.3	.	.
O=C(Nc1ccc(F)cc1F)c1cc2ncc(Br)cn2n1	.	-0.1	.	i	-4.7	0.1	.	.
C(=Nn1cnnc1)c1ccc(-c2ccccc2)cc1	.	.	.	.	4.3	.	.	.
CC1CCN(CCCn2c(=S)[nH]c3c(sc4ccccc43)c2=O)CC1	-1.8	15.2*	89.9	i	3.9	-3.7	9.7*	9.4*	PG9 bind DR=i;PGV04 binding DR=i;PG126 binding DR=i
Cc1cc(C)cc(-c2nnc(SCC(=O)Nc3cc(C)on3)o2)c1	-4.5	13.7*	.	.	1.1	2.9	21.6*	33.8*
SMILES	MIN6 prolif	PG9 binder	Yeast superoxide	Rce1 inhib	UCH37 DUB inh	Rev-erbA mod	PG9 bind confirm	PGV04 counter	others
CC(C)(C)NS(=O)(=O)c1ccc2nc(NC(=O)c3ccc(N4C(=O)CCC4=O)cc3)sc2c1	2.2	47.6*	109.1	i	2.8	10.1	46.2*	64.4*
CN(C)C=Nc1sc2c(c1C(N)=O)CCCC2	.	.	.	.	7.1	.	.	.
COc1ccc(S(=O)(=O)N2CCCCCC2)cc1C(=O)Nc1cc(C)ccn1	1.6	1.9	102.6	.	-2.6	1.6	.	.
COc1ccc(-c2c(Sc3ccccc3)c3cc(-c4ccc(OC)c(F)c4)ccc3n2C)cc1	.	26.5*	.	.	.	2.7	-12.6	36.0*
N#CC(=NNc1ccccc1F)C(=N)N1CCOCC1	.	.	.	.	13.6	.	.	.
CCN1CCN(C(=O)c2cc(-c3cccnc3)nc3ccc(Br)cc23)CC1	5.0	6.8	114.2	i	4.7	7.0	.	.
Cc1ccccc1NC(=O)C1CCN(c2cc(-c3ccccc3)nc3ncnn23)CC1	-2.9	8.8*	108.3	i	-2.9	7.1	16.9*	27.0*
N#Cc1c(N)nc2c(c1-c1ccc(F)cc1)CCC2	-0.8	0.8	109.8	i	-385.5	2.3	.	.
O=c1c(C=NNS(=O)(=O)c2ccccc2)coc2ccc(Cl)cc12	.	.	.	.	2.7	.	.	.
O=C(OCC(=O)N1CCCC1=O)c1cc(Cl)ccc1O	-0.8	-0.9	107.3	i	-4.8	-0.9	.	.
O=C(O)c1cc(-c2cccnc2)nc2ccc(Br)cc12	1.8	44.3*	101.6	i	4.6	-4.6	55.6*	68.9*
COc1cc(OC)cc(-c2c(Sc3ccccc3)c3cc(-c4ccc(OC)c(OC)c4)ccc3n2C)c1	.	18.9*	.	.	.	13.6	33.7*	19.1*	PG9 bind DR=i;PGV04 binding DR=i;PG126 binding DR=i
O=C(NN=Cc1ccc(F)cc1)c1ccc(OCc2ccccc2)cc1	.	.	.	.	3.4	.	.	.
CC(=O)c1cc(-c2ccccc2)n(CC(=O)NCc2cccs2)c1C	-1.2	12.3*	95.8	i	-0.1	13.7	14.5*	22.2*
OC(COc1cccc2ccccc12)CN1CCN(c2ccc(Cl)cc2)CC1 (stereo not given)	-5.1	17.6*	105.5	i	0.0	9.6	26.8*	30.6*
O=C(COC(=O)c1ccccc1)Nc1ncc([N+](=O)[O-])s1	-0.5	2.9	94.4	.	5.3	-22.4	.	.
CN1CCN(c2cc(-c3ccccc3)nc3cc(-c4ccc(F)cc4)nn23)CC1	-3.6	-0.2	83.2	i	-148.0	-4.6	.	.
CCOC(=O)Nc1ccc(S(=O)(=O)N2CCC(c3nc4ccccc4[nH]3)CC2)cc1	.	-1.4	.	.	.	-1.7	.	.
CC(=NN)c1c(-c2ccccc2)c2cc(Br)ccc2[nH]c1=O	.	.	.	.	5.1	.	.	.
CC(C)N(CC#CC(O)(c1ccccc1)c1ccccc1)C(C)C	-0.1	-1.5	94.7	i	3.6	1.0	.	.
C=CCn1cnc2sc(C(=O)Nc3ccccc3OC)c(C)c2c1=O	-2.5	-1.7	102.8	i	-12.7	-5.9	.	.
Cc1ccccc1NC(=O)CCC(=O)OCC(=O)c1ccc(-c2ccccc2)cc1	6.7	12.9*	107.1	i	1.5	0.1	13.1*	23.9*

High-throughput results: PubChem, several laboratories
